One assay concerns poly[d(A-T)]. The experiment in a line: Binding constant relative to amsacrine (Δlog K) for DNA binding by ethidium bromide displacement. Particulars: Bos taurus.
The subject of another assay is HCT-8. The experiment in a line: In vitro for cytotoxicity against human colon tumor cells (HCT-8) in culture. Type of assay: functional, cell-based.
Another assay has as its system L1210. The experiment in a line: In vitro for cytotoxicity against murine leukemia cells (L1210). Type of assay: functional, cell-based. Particulars: Mus musculus.
Assay [1] concerns Lewis lung carcinoma cell line. Nature of the assay: In vivo for antitumor activity against Lewis lung carcinoma. Format: functional, Mus musculus. An outline of the steps:
(§1)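 Mice inoculated intravenously with 10^6 Lewis lung carcinoma cells, then drug intraperitoneally in 0.1 mL 30% v/v ethanol-water on days 5, 9 and 13. D50 (mg/kg per day for 50% ILS) taken from dose-response graph. ILS at optimal dose versus untreated tumor-bearing controls. Survivors counted at 40 days.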

Assay [2] concerns Lewis lung carcinoma cell line. The experiment in a line: Evaluated in vivo for antitumor activity against Lewis lung carcinoma. Type of assay: functional, Mus musculus. An outline of the steps:
as §1

Assay [3] relates to P388. Nature of the assay: In vivo for antitumor activity against P388 leukemia. Type of assay: functional, Mus musculus. A digest of the protocol: (§2)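 Mice given 10^6 P388 leukemia cells intraperitoneally, then drug intraperitoneally in 0.1 mL 30% v/v ethanol-water on days 1, 5 and 9. D50 (mg/kg per day giving 50% ILS) read from dose-response graph. ILS at optimal dose versus untreated controls. Long-term survival counted at 30 days.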

Assay [4] deals with P388. The experiment in a line: In vivo for antitumor activity against P388 leukemia. Format: functional, Mus musculus. A digest of the protocol:
as §2

Where only a bound is given, the exact number is not on record here.

This is an account of results in ChEMBL document CHEMBL1123442 (J Med Chem, 1986).

As for `COc1cc(NS(C)(=O)=O)ccc1Nc1c2ccccc2nc2cc(Br)ccc12`, the Δlog K with poly[d(A-T)] came out at 0.72.
For `CNc1cc(NS(C)(=O)=O)ccc1Nc1c2ccc(F)cc2nc2c(C)cccc12`, the IC50 with HCT-8 and in the assay with L1210 was 150 nM each time. Further, the ILSmax turned out to be 143% in assay [1] and 152% in the assay on P388 [4]. The OD (in assay [1]; with P388 [3]) was 45 mg/kg throughout. Besides, the figures for the D50 (in assay [2]; in the assay on P388 [4]) were 25 mg/kg and 6 mg/kg, respectively.
On to `CNc1cc(NS(C)(=O)=O)ccc1Nc1c2ccc(OC)cc2nc2c(C)cccc12`, for which the IC50 with HCT-8 amounted to 29 nM; in the assay with L1210, 16 nM. For the same compound, the ILSmax in assay [1] came out at 50%; in the assay with P388 [4], 166%. Also, the values for the OD (in assay [1]; with P388 [3]) were 4 mg/kg and 1.8 mg/kg, respectively. For the same compound, the D50 in assay [2] was determined as 4 mg/kg; in the assay on P388 [4], 0.3 mg/kg.
In the assay with poly[d(A-T)], `COc1cc(NS(C)(=O)=O)ccc1Nc1c2ccccc2nc2cc(C)ccc12` came in with a Δlog K of 0.38.
As to `CNc1cc(NS(C)(=O)=O)ccc1Nc1c2ccccc2nc2cc(OC)ccc12`, the figures for the IC50 in the assay on HCT-8 and in the assay on L1210 were 180 nM and 35 nM, respectively. Moreover, the ILSmax worked out at 75% in assay [1] and 132% in the assay on P388 [4]. In addition, the OD in assay [1] was 20 mg/kg; in the assay on P388 [3] it was 8.9 mg/kg. The D50 in assay [2] was determined as 15 mg/kg; in the assay on P388 [4] it was 4.5 mg/kg.
On to `COc1cc(NS(C)(=O)=O)ccc1Nc1c2ccccc2nc2ccc(Cl)cc12`, for which the Δlog K with poly[d(A-T)] is -0.08.
In turn, `COc1cc(NS(C)(=O)=O)ccc1Nc1c2ccccc2nc2c(OC)cccc12` displayed a Δlog K in the assay with poly[d(A-T)] of 0.37.
Regarding `CNc1cc(NS(C)(=O)=O)ccc1Nc1c2cccc(OC)c2nc2c(OC)cccc12`, the results for the IC50 with HCT-8 and with L1210 were 160 nM and 130 nM, respectively. For the same compound, the ILSmax in assay [1] is given as 116%; in the assay on P388 [4] it was 14%. The OD in assay [1] amounted to 65 mg/kg; in the assay on P388 [3], 150 mg/kg. The D50 in assay [2] stood at 30 mg/kg; in the assay with P388 [4], 25 mg/kg.
On to `CNc1cc(NS(C)(=O)=O)ccc1Nc1c2ccc(C)cc2nc2c(C)cccc12`, for which the values for the IC50 in the assay on HCT-8 and in the assay with L1210 were 24 nM and 19 nM, respectively. The ILSmax was found to be 93% in assay [1] and 92% in the assay with P388 [4]. The OD (in assay [1]; in the assay with P388 [3]) was 5.9 mg/kg in each case. The D50 was 4.2 mg/kg in assay [2] and 2 mg/kg in the assay with P388 [4].
For the compound `CNc1cc(NS(C)(=O)=O)ccc1Nc1c2ccc(Cl)cc2nc2c(OC)cccc12`, the IC50 with HCT-8 was 143 nM; in the assay with L1210, 120 nM. The ILSmax in assay [1] amounted to 159%; in the assay on P388 [4], 236%. In addition, the OD turned out to be 45 mg/kg in assay [1] and 65 mg/kg in the assay with P388 [3]. Also, the D50 in assay [2] was 13 mg/kg; in the assay with P388 [4], 20 mg/kg.
For `CNC(=O)c1cccc2c(Nc3ccc(NS(C)(=O)=O)cc3NC)c3cccc(C)c3nc12`, the values for the IC50 in the assay on HCT-8 and in the assay on L1210 were 353 nM and 82 nM, respectively. Moreover, the values for the ILSmax (in assay [1]; in the assay on P388 [4]) were 62% and 94%, respectively. The OD worked out at 30 mg/kg in assay [1] and 13.3 mg/kg in the assay on P388 [3]. The D50 was found to be 25 mg/kg in assay [2] and 6 mg/kg with P388 [4].
In the case of `CNc1cc(NS(C)(=O)=O)ccc1Nc1c2ccccc2nc2ccccc12`, the results for the OD (in assay [1]; in the assay on P388 [3]) were 30 mg/kg and 13.3 mg/kg, respectively.
On to `COc1cc(NS(C)(=O)=O)ccc1Nc1c2ccccc2nc2ccc(C)cc12`, for which, in the assay on poly[d(A-T)], the Δlog K is -0.22.
As to `COc1cc(NS(C)(=O)=O)ccc1Nc1c2ccccc2nc2cc(F)ccc12`, the Δlog K in the assay on poly[d(A-T)] was -0.03.
In the case of `CNc1cc(NS(C)(=O)=O)ccc1Nc1c2ccccc2nc2c(F)cccc12`, the IC50 in the assay with HCT-8 worked out at 690 nM; in the assay with L1210 it was 400 nM. Further, the ILSmax in assay [1] came out at 55%; in the assay on P388 [4] it was 152%. The values for the OD (in assay [1]; in the assay on P388 [3]) were 65 mg/kg and 45 mg/kg, respectively. Moreover, the D50 was 60 mg/kg in assay [2] and 20 mg/kg in the assay with P388 [4].
`CNc1cc(NS(C)(=O)=O)ccc1Nc1c2ccccc2nc2c(OC)cccc12`: the IC50 in the assay on HCT-8 was found to be 140 nM; with L1210, 130 nM. Further, the ILSmax in assay [1] is on record as 153%; in the assay on P388 [4] it was 170%. Besides, the OD (in assay [1]; in the assay with P388 [3]) was 45 mg/kg throughout. Moreover, the D50 in assay [2] came to 19 mg/kg; with P388 [4], 5 mg/kg.
`CNc1cc(NS(C)(=O)=O)ccc1Nc1c2ccc(C)cc2nc2c(OC)cccc12`: the IC50 in the assay on HCT-8 was 70 nM; in the assay with L1210, 65 nM. For the same compound, the results for the ILSmax (in assay [1]; in the assay on P388 [4]) were 194% and 122%, respectively. For the same compound, the OD in assay [1] was found to be 20 mg/kg; in the assay with P388 [3], 13.3 mg/kg. For the same compound, the D50 was found to be 10 mg/kg in assay [2] and 5.5 mg/kg in the assay with P388 [4].
On to `CNC(=O)c1cccc2c(Nc3ccc(NS(C)(=O)=O)cc3NC)c3ccccc3nc12`, for which the IC50 with HCT-8 worked out at 1800 nM; in the assay with L1210 it was 56 nM. Further, the ILSmax in assay [1] is 91%; with P388 [4], 82%. For the same compound, the OD in assay [1] was found to be 45 mg/kg; with P388 [3] it was 65 mg/kg. Besides, the D50 in assay [2] was 6.8 mg/kg; in the assay with P388 [4], 30 mg/kg.
For the compound `CNc1cc(NS(C)(=O)=O)ccc1Nc1c2ccc(Cl)cc2nc2c(C)cccc12`, the IC50 amounted to 73 nM with HCT-8 and 15 nM in the assay on L1210. Also, the ILSmax is on record as 126% in assay [1] and 128% with P388 [4]. The OD in assay [1] was 30 mg/kg; in the assay with P388 [3], 13.3 mg/kg. Moreover, the D50 worked out at 8 mg/kg in assay [2] and 5 mg/kg with P388 [4].
In turn, `COc1cc(NS(C)(=O)=O)ccc1Nc1c2ccccc2nc2c(C)cccc12` gave a Δlog K with poly[d(A-T)] of 0.46.
As to `CNC(=O)c1cccc2c(Nc3ccc(NS(C)(=O)=O)cc3OC)c3ccccc3nc12`, the Δlog K in the assay with poly[d(A-T)] was -0.03.
Consider `COc1cc(NS(C)(=O)=O)ccc1Nc1c2ccccc2nc2cc(I)ccc12`, for which the Δlog K in the assay on poly[d(A-T)] was found to be 0.78.
For `COc1ccc2c(Nc3ccc(NS(C)(=O)=O)cc3OC)c3ccccc3nc2c1`, the Δlog K in the assay with poly[d(A-T)] came to 0.26.
As to `CNC(=O)c1ccc2c(Nc3ccc(NS(C)(=O)=O)cc3NC)c3ccccc3nc2c1`, the IC50 in the assay with HCT-8 was > 104 nM. Further, the IC50 in the assay with L1210 is > 1600 nM. The compound further registered an OD in the assay with P388 [3] of 65 mg/kg. In the assay on P388 [4], the D50 stood at 30 mg/kg and the ILSmax came to 62%.
`COc1cc(NS(C)(=O)=O)ccc1Nc1c2ccccc2nc2cc(Cl)ccc12` yielded a Δlog K in the assay with poly[d(A-T)] of 0.49.
As to `CNC(=O)c1cccc2c(Nc3ccc(NS(C)(=O)=O)cc3OC)c3cccc(C)c3nc12` [ASULACRINE], the OD in assay [1] came out at 30 mg/kg; in the assay on P388 [3], 20 mg/kg.
In the assay with poly[d(A-T)], `COc1cc(NS(C)(=O)=O)ccc1Nc1c2ccccc2nc2c(Cl)cccc12` gave a Δlog K of 0.19.
Turning to `COc1ccc2[nH]c3ccccc3c(=Nc3ccc(NS(C)(=O)=O)cc3OC)c2c1`, in the assay on poly[d(A-T)], the Δlog K is -0.08.
